In ChEMBL document CHEMBL1140468, “Design, synthesis and biological evaluation of substituted dioxodibenzothiazepines and dibenzocycloheptanes as farnesyltransferase inhibitors” (Bioorg Med Chem Lett, 2007):

How the values were obtained:
[1] = system: MCF7; assay: Antiproliferative activity against MCF7 cells by colorimetric MTT assay; format: functional, cell-based; settings: Homo sapiens
Summary of the method: (§1)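 Proliferation of the human tumour lines DU145, PC-3 and MCF-7 was read out by colorimetric MTT assay. Values come from at least three independent determinations, with standard deviation below 10%.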

[2] = system: DU-145; assay: Antiproliferative activity against DU145 cells by colorimetric MTT assay; format: functional, cell-based; settings: Homo sapiens; summary of the method: as §1
[3] = system: PC-3; assay: Antiproliferative activity against PC3 cells by colorimetric MTT assay; format: functional, cell-based; settings: Homo sapiens; summary of the method: as §1
[4] = system: L1210; assay: Antiproliferative activity against L1210 cells by cell numeration; settings: Mus musculus
[5] = molecular target: Protein farnesyltransferase (Homo sapiens, UniProt P49354+P49356); assay: Inhibition of FTase by fluorescence spectrometry technique; format: protein-complex assay
[6] = system: L1210; assay: Antiproliferative activity against L1210 cells by cell numeration at 10 uM; settings: Mus musculus
[7] = system: DU-145; assay: Antiproliferative activity against DU145 cells by colorimetric MTT assay at 100 uM; format: functional; settings: Homo sapiens

IC50 [1] [µM] | IC50 [2] [µM] | IC50 [3] [µM] | IC50 [4] [µM] | IC50 [5] [µM] | SMILES | inhibition at 10 µM [6] [%] | inhibition at 100 µM [7] [%]
45 | 9.55 | 11.4 | 4.85 | 0.31 | N#Cc1ccc(Cn2cncc2CN2CCN(C3c4ccccc4CCc4ccccc43)CC2)cc1 |  | 
33 | 47.4 | 27.3 | 4.57 | 0.0173 | N#Cc1ccc(Cn2cncc2CN2CCCN(C3c4ccccc4N(CCCN4CCOCC4)S(=O)(=O)c4ccccc43)CC2)cc1 (centres undefined) |  | 
> 100 | > 100 | > 100 |  | 0.0285 | N#Cc1ccc(Cn2cncc2CN[C@H](CC(=O)N[C@@H](Cc2ccccc2)C(N)=O)Cc2ccccc2)cc1 | 41 | 
48 | 59.8 | 50 | 4.76 | 0.0448 | CN1c2ccccc2C(N2CCCN(Cc3cncn3Cc3ccc(C#N)cc3)CC2)c2ccccc2S1(=O)=O (centres undefined) |  | 
41 | 51.3 |  |  | 0.285 | N#Cc1ccc(Cn2cncc2CN2CCCN(C3c4ccccc4CCc4ccccc43)CC2)cc1 | 34 | 
 |  |  | 4.95 | 0.022 | COC(=O)[C@H](Cc1ccccc1)N(C(=O)c1ccccc1)C1CCN(Cc2cncn2Cc2ccc(C#N)cc2)CC1 |  | 
76 | 100 | 69.4 | 3.9 | 0.045 | CN1c2ccccc2C(N2CCN(Cc3cncn3Cc3ccc(C#N)cc3)CC2)c2ccccc2S1(=O)=O (centres undefined) |  | 
 |  | 34.1 | 4 | 0.0465 | CCCN1c2ccccc2C(N2CCCN(Cc3cncn3Cc3ccc(C#N)cc3)CC2)c2ccccc2S1(=O)=O (centres undefined) |  | 38
66 | 100 |  | 3 | 0.043 | CCCCN1c2ccccc2C(N2CCCN(Cc3cncn3Cc3ccc(C#N)cc3)CC2)c2ccccc2S1(=O)=O (centres undefined) |  | 
